Assay results from PubChem BioAssay.
Inconclusive results are not listed.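 How the source made its calls, unless noted: active means RAM network inhibition above 8.4% in each of two replicates, 3 SD over the compound average; inconclusive means above 8.4% inhibition in only one replicate; inactive means 8.4% inhibition or less in each replicate.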

How the values were obtained:
[1] = OD615 S. cerevisiae growth inhibition, permissive medium, pilot counter-assay, permissive growth control for S. cerevisiae lifespan shortening project (AID 705;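 active means growth inhibition above 25% in both replicates, a cutoff set 3 SD above the mean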); details: OD615, 24 h, at 10 µM, hits give high values
How it was run: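 Timing: 24 h exposure, 30 °C / Material: Saccharomyces cerevisiae strain carrying genetically modified DeaD replicative-lifespan system / Signal: OD at 615 nm / Compound: 10 µM single dose, 0.25% DMSO / Medium: SC raffinose/galactose permissive medium / Evaluation: reduction in yeast growth (OD615)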

[2] = Restrictive medium S. cerevisiae growth inhibition, OD615, pilot screen of yeast lifespan reduction project, restrictive growth control (AID 706;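 active means growth inhibition above a set limit, 3 SD over mean compound inhibition, in both replicates, cut at about 43% in these data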;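 further: modified DeaD lifespan yeast strain shifted to restrictive glucose medium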); details: OD615, 48 h, at 10 µM, hits give high values
How it was run: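 System: Engineered S. cerevisiae DeaD strain | Detection: OD615 | Buffer or medium: CSMM-D glucose medium | Doses: 10 µM compound, 0.25% DMSO | Timing: 4 h pre-growth plus 48 h compound exposure, 30 °C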

[3] = viability gain of MRP-1-high H69AR cells under doxorubicin, pilot screen, MRP-1 activator project, CellTiter-Glo, duplicate (AID 807;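 active means viability increase at or above a cutoff of the median across tested compounds plus 3 SD, cut at about 8.5% in these data, passing the limit was not always enough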;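 further: compound pretreatment 18-22 h then 72 h combined with doxorubicin; 0% = doxorubicin alone and 100% = vehicle without doxorubicin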); details: H69AR viability with doxorubicin, CellTiter-Glo luminescence; at 10 µM; hits give high values
[4] = growth suppression of beta-catenin knockout HCT116, pilot screen, human colon tumor cells (AID 823;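 active means cell viability at or below a set limit in both duplicate runs, the limit being the all-compound median minus 4 SD, cut at about 23% in these data, passing the limit was not always enough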;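 further: 0% = wells killed by 20 µM Hyamine and 100% = untreated DMSO cell wells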); details: CellTiter-Glo, 60 h, at 10 µM, hits give low values
[5] = growth suppression of PTEN-deleted HCT116, pilot screen, cell-based, HCT116 clonal line, CellTiter-Glo (AID 824;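 active means viability at or below 27.92% in each of two runs, the all-compound median minus 4 SD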;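 further: 0% = 20 µM Hyamine control and 100% = vehicle cell control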); details: 60 h, at 10 µM, hits give low values
[6] = inhibitors of the yeast RAM network, pilot screen, dse1pr::URA3 reporter, 5-FOA selection (AID 869;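 active means inhibition over a set limit, the all-compound mean plus 3 SD, in both replicate runs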;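 further: 0% = DMSO wells with no growth and 100% = 10 µM 1-NA-PP1 with full growth; RAM network block rescues cells from 5-FOA so hits raise OD615 growth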); details: S. cerevisiae dse1pr::URA3 5-FOA growth, OD615, 2 d; at 10 µM; hits give high values; strain carries analog-sensitive mutant Cbk1 kinase
[7] = RAM signaling pathway blockade in yeast – S. cerevisiae, Pdr1DBD-CYC8 efflux-inhibited sensitized strain, primary screen (AID 1298);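 further: 0% = DMSO untreated cells without growth and 100% = 10 µM 1-NA-PP1 full growth; higher means more yeast growth rescued from 5-FOA killing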; details: S. cerevisiae cbk1-as DSE1-URA3 strain, 5-FOA growth OD615, 2 d; at 50 µM; hits give high values

CN1CCN(C(=O)c2ccc3c(c2)N(Cc2cccc(Cl)c2)C(=O)c2ccccc2S3=O)CC1 (stereo not given)
inactive: growth inhibition [1] -4.92% | growth inhibition [2] -10.7% | viability increase [3] -3.66% | viability [4] 102% | viability [5] 99.1% | inhibition [6] 0.63% | RAM network inhibition [7] 6.41%

COc1ccc(S(=O)(=O)Cc2ccc(C(=O)NCc3ccc(F)cc3)o2)cc1
inactive: growth inhibition [1] -13.6% | growth inhibition [2] -14.1% | viability increase [3] -0.39% | viability [4] 92.2% | viability [5] 87.5% | inhibition [6] 0.735% | RAM network inhibition [7] 2.4%

CCCCNc1ncnc2c1cnn2-c1ccc(C)cc1C
inactive: growth inhibition [1] 6.55% | growth inhibition [2] 9.48% | viability increase [3] -3.72% | viability [4] 92.8% | viability [5] 89.2% | inhibition [6] -0.12% | RAM network inhibition [7] 0.27%

CCn1c(-c2cc(OC)ccc2OC)csc1=Nc1c(C)n(C)n(-c2ccccc2)c1=O
inactive: growth inhibition [1] -11.1% | growth inhibition [2] -22.9% | viability increase [3] 0.28% | viability [4] 93.8% | viability [5] 92.5% | inhibition [6] 1.58% | RAM network inhibition [7] 4.62%

Cc1n[nH]c(C)c1S(=O)(=O)N(CC(=O)NC1CCCC1)c1ccc(C(C)C)cc1
inactive: growth inhibition [1] -7.41% | growth inhibition [2] 9.02% | viability increase [3] -3.3% | viability [4] 80.3% | viability [5] 76.9% | inhibition [6] 0.63% | RAM network inhibition [7] 3.37%

CN1C(=O)CC(N2CCN(c3ncccn3)CC2)C1=O (stereo not given)
inactive: growth inhibition [1] 1.35% | growth inhibition [2] -4.12% | viability increase [3] 0.31% | viability [4] 103% | viability [5] 100% | inhibition [6] 0.77% | RAM network inhibition [7] 5.07%

Cc1nn(C)c(C)c1S(=O)(=O)N(CC(=O)NCc1ccco1)c1ccc(C(C)C)cc1
inactive: growth inhibition [1] -10.3% | growth inhibition [2] -2.95% | viability increase [3] -5.76% | viability [4] 96.8% | viability [5] 97.3% | inhibition [6] -0.17% | RAM network inhibition [7] 7.88%

COC(=O)c1ccc(C2C(C(=O)Nc3ccc(C)cc3C)=C(C)Nc3ncnn32)cc1 (stereo not given)
inactive: growth inhibition [1] 2.06% | growth inhibition [2] 9.76% | viability increase [3] -2.32% | viability [4] 97.2% | viability [5] 92.9% | inhibition [6] 2.46% | RAM network inhibition [7] 8.36%

CCOC(=O)c1[nH]c2c(c1C)C(=O)CC(c1ccc(N(C)C)cc1)C2 (stereo not given)
inactive: growth inhibition [1] -3.69% | growth inhibition [2] -0.995% | viability increase [3] -3.6% | viability [4] 77% | viability [5] 71.7% | inhibition [6] 2.3% | RAM network inhibition [7] 1.32%

Cc1cccc(-n2c(O)c(C=Nc3ccc4c(c3)OCO4)c3ccccc3c2=O)n1
inactive: growth inhibition [1] 1.54% | growth inhibition [2] -8.37% | viability increase [3] -0.5% | viability [4] 89.3% | viability [5] 80.2% | inhibition [6] 0.93% | RAM network inhibition [7] 2.46%

O=C(CCC(=O)OCCCC(F)(F)C(F)(F)F)Nc1ccccc1
inactive: growth inhibition [1] -3.25% | growth inhibition [2] 3.78% | viability increase [3] 1.41% | viability [4] 100% | viability [5] 104% | inhibition [6] 0.785% | RAM network inhibition [7] 3.34%

COc1cc(NC(=O)Cn2ncc3c2-c2ccccc2OC3)cc(OC)c1OC
inactive: growth inhibition [1] -6.13% | growth inhibition [2] 6.98% | viability increase [3] -3.04% | viability [4] 86.6% | viability [5] 83.5% | inhibition [6] 2.05% | RAM network inhibition [7] 2.19%

CCCN1CCN(CCCNC(=O)c2cc3c(=O)n(C)c4ccccc4c3n2C)CC1
inactive: growth inhibition [1] -5.02% | growth inhibition [2] 0.66% | viability increase [3] -7.07% | viability [4] 64.1% | viability [5] 65.3% | inhibition [6] 0.68% | RAM network inhibition [7] 1.89%

CCOC(=O)C1C(=O)NC(SC)=C(C#N)C1c1ccccc1F (stereo not given)
inactive: growth inhibition [1] -2.39% | growth inhibition [2] -17% | viability increase [3] -2.97% | viability [4] 90.8% | viability [5] 95.5% | inhibition [6] -1% | RAM network inhibition [7] -1.66%

COc1ccc(NC(=O)Nc2cccc3cccnc23)cc1
inactive: growth inhibition [1] -3.3% | growth inhibition [2] -0.385% | viability increase [3] -4.59% | viability [4] 88.5% | viability [5] 78% | inhibition [6] -0.39% | RAM network inhibition [7] 0.21%

O=C(CN1CCOc2ccccc21)NC1CCCCCCC1
inactive: growth inhibition [1] -14.2% | growth inhibition [2] 21.8% | viability increase [3] -5.54% | viability [4] 75.5% | viability [5] 78.2% | inhibition [6] 1.38% | RAM network inhibition [7] 0.83%

Cn1c(C(=O)NCCCN2CCN(c3cccc(Cl)c3)CC2)cc2c(=O)n(C)c3ccccc3c21
inactive: growth inhibition [1] -2.52% | growth inhibition [2] -0.835% | viability increase [3] -2.92% | viability [4] 59.9% | viability [5] 59% | inhibition [6] -0.02% | RAM network inhibition [7] 7.94%

Cc1nc2ccccc2c(=O)n1NC(=O)c1c(O)c2ccccc2n(C)c1=O
inactive: growth inhibition [1] -5.41% | growth inhibition [2] 7.71% | viability increase [3] -2.45% | viability [4] 100% | viability [5] 99% | inhibition [6] 0.995% | RAM network inhibition [7] 0.88%

COc1ccc(NC(=O)CCS(=O)(=O)c2cccc3nonc23)c(OC)c1
inactive: growth inhibition [1] -4.67% | growth inhibition [2] -11.7% | viability increase [3] -2.54% | viability [4] 96.2% | viability [5] 93.8% | inhibition [6] 0.51% | RAM network inhibition [7] 2.06%

CCCc1cc(C(=O)Nc2cccc(Cl)c2)no1
inactive: growth inhibition [1] -7.36% | growth inhibition [2] -1.01% | viability increase [3] 0.77% | viability [4] 102% | viability [5] 97.7% | inhibition [6] 1.44% | RAM network inhibition [7] -1.31%

O=c1cc(-c2ccccc2Cl)c2c([nH]1)CCC2
inactive: growth inhibition [1] -9.7% | growth inhibition [2] 0.91% | viability increase [3] -2.8% | viability [4] 94.5% | viability [5] 87.2% | inhibition [6] 1.71% | RAM network inhibition [7] 0.26%

CCCc1cc(C(=O)Nc2cccc(C(C)=O)c2)no1
inactive: growth inhibition [1] -4.86% | growth inhibition [2] 1.98% | viability increase [3] 0.44% | viability [4] 104% | viability [5] 92.3% | inhibition [6] 1.75% | RAM network inhibition [7] 2.91%

Cc1cccc(-c2nc(CS(=O)CC(=O)NCC3CCCO3)c(C)o2)c1 (stereo not given)
inactive: growth inhibition [1] 4.35% | growth inhibition [2] 17.3% | viability increase [3] -2.27% | viability [4] 105% | viability [5] 96.3% | inhibition [6] 0.725% | RAM network inhibition [7] 2.14%

COc1ccccc1CC(=O)N1CCN(c2cccc(C(F)(F)F)c2)CC1
inactive: growth inhibition [1] -9.59% | growth inhibition [2] 5.32% | viability increase [3] 1.84% | viability [4] 39.9% | viability [5] 60.9% | inhibition [6] 1.1% | RAM network inhibition [7] 7.84%

Cn1c(=O)c2c(nc(N3CCCCCC3)n2CCSc2nc3ccccc3o2)n(C)c1=O
inactive: growth inhibition [1] -6.38% | growth inhibition [2] -18.4% | viability increase [3] -6.62% | viability [4] 80.4% | viability [5] 83% | inhibition [6] 1.14% | RAM network inhibition [7] 2.45%

Cn1c(NC(=O)c2cccc(C(F)(F)F)c2)cc(=O)n(C)c1=O
inactive: growth inhibition [1] -16% | growth inhibition [2] -5.14% | viability increase [3] -2.74% | viability [4] 98.8% | viability [5] 94.5% | inhibition [6] 0.925% | RAM network inhibition [7] 1.89%

CCOC(=O)N1CCN(C(=O)CSc2nnc(-c3ccc(C(C)(C)C)cc3)o2)CC1
inactive: growth inhibition [1] -7.79% | growth inhibition [2] 8.32% | viability increase [3] -1.07% | viability [4] 85.2% | viability [5] 83.7% | inhibition [6] 0.505% | RAM network inhibition [7] 1.1%

CCCSC1=N/C(=C\c2ccsc2)C(=O)S1
inactive: growth inhibition [1] -10.5% | growth inhibition [2] -3.12% | viability increase [3] -0.76% | viability [4] 95.1% | viability [5] 99.2% | inhibition [6] 0.72% | RAM network inhibition [7] 9.91%

CSc1nnc2c(n1)OC(c1ccc(C(=O)O)cc1)N(C(C)=O)c1ccccc1-2 (stereo not given)
inactive: growth inhibition [1] -1% | growth inhibition [2] 13.2% | viability increase [3] 0.23% | viability [4] 102% | viability [5] 96.6% | inhibition [6] 1.57% | RAM network inhibition [7] 3.34%

O=C(NCc1ccco1)C1CCN(c2nc3ccccc3n2Cc2ccc(F)cc2)CC1
inactive: growth inhibition [1] -6.36% | growth inhibition [2] -0.175% | viability increase [3] -5.61% | viability [4] 78.1% | viability [5] 73.9% | inhibition [6] 0.41% | RAM network inhibition [7] 7.12%

Cc1cc(C)c2c(CC(=O)O)coc2c1
inactive: growth inhibition [1] -5.72% | growth inhibition [2] 10.2% | viability increase [3] 0.24% | viability [4] 93.9% | viability [5] 105% | inhibition [6] 2.03% | RAM network inhibition [7] 0.98%

COC(=O)c1cc(NC2c3ccccc3C(=O)N2c2cccnc2)cc(C(=O)OC)c1 (stereo not given)
inactive: growth inhibition [1] -10.2% | growth inhibition [2] 0.875% | viability increase [3] -4.6% | viability [4] 90.6% | viability [5] 91.4% | inhibition [6] 1.27% | RAM network inhibition [7] 6.35%

CC(C)NS(=O)(=O)c1ccc2c(c1)oc(=O)n2C
inactive: growth inhibition [1] -2.26% | growth inhibition [2] 2.4% | viability increase [3] -0.75% | viability [4] 106% | viability [5] 98.7% | inhibition [6] -0.14% | RAM network inhibition [7] 0.91%

CCc1nc(C)cn1S(=O)(=O)c1ccc(Cl)c(Cl)c1Cl
inactive: growth inhibition [1] -6.5% | growth inhibition [2] -13.9% | viability increase [3] -0.17% | viability [4] 99.3% | viability [5] 98.7% | inhibition [6] 0.805% | RAM network inhibition [7] 7.3%

Cc1ccc(C(=O)NCc2ccc3c(c2)OCO3)cc1N1CCCC1=O
inactive: growth inhibition [1] 5.69% | growth inhibition [2] 4.36% | viability increase [3] -1.36% | viability [4] 91.7% | viability [5] 98.2% | inhibition [6] 0.635% | RAM network inhibition [7] 4.17%
